This passage reports Tm and folding enthalpy results from the array DNA melting data of Ke et al. (doi:10.1101/2024.01.08.574731).

The nature of data set [1]: melting temperature; fluorescence melt of hairpins on a sequencing array, two-state fit, raised by 9.35 °C to match UV melts. To be noted: sodium 0.088 M. An outline of the steps:
(§1)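 Cy3 fluorescence of library hairpins on a sequenced MiSeq flow cell, with annealed Cy3 and quencher oligos, was imaged in 50 mM Na-HEPES pH 8.0, 25 mM NaCl in 2.5 °C steps up to 60 °C. Signals were normalised to pre-quench Cy3 and to control variants. Melting temperature and folding enthalpy came from bootstrapped two-state fits, inverse-variance combined over four replicates. Fitted temperatures were raised by 9.35 °C to match UV melts.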

Data set [2] can be described thus: folding enthalpy; higher = less favourable; fluorescence melt of hairpins on a sequencing array, two-state fit. The conditions noted are these: sodium 0.088 M. An outline of the steps: as §1

GATGTGCGAAAGCATATC (((.(((....))).))): the Tm in data set [1] was determined as 54.2 °C. For the same sequence, in data set [2], the folding enthalpy was -32.6 kcal/mol.
The corresponding values for GATGTGGGAAACCATATC (((.(((....))).))) are 43.2 °C and -41.5 kcal/mol.
As for GATTAAGGAAACTTAATC (((((((....))))))), in data set [1], the Tm turned out to be 45.5 °C. The folding enthalpy in data set [2] was -31.3 kcal/mol.
The corresponding values for GATTACGAAAGTAATATC ((((((....)))..))) are 38.6 °C and -22.1 kcal/mol.
For GATTACGAAAGTACATC ((((((....))).))), the Tm in data set [1] was determined as 31.1 °C. Also, in data set [2], the folding enthalpy is -17.7 kcal/mol.
In the case of GATTAGGGAAACCTAATC (((((((....))))))), the Tm in data set [1] was 50.3 °C. Moreover, the folding enthalpy in data set [2] was -45.1 kcal/mol.
As for GATTATGGAAACATGATC (((.(((....))).))), in data set [1], the Tm was found to be 35.5 °C. In data set [2], the folding enthalpy is -32.8 kcal/mol.
The like results for GATTCACGAAAGTGATC (((.(((....)))))) were, in that order, 42.3 °C and -13.4 kcal/mol.
For the sequence GATTCAGAAATGAATC ((((((....)))))), the Tm in data set [1] came to 46.7 °C. The folding enthalpy in data set [2] was -25.8 kcal/mol.
Regarding GATTCAGGAAACTGAACC (.(((((....))))).), the Tm in data set [1] was 31.4 °C. In addition, in data set [2], the folding enthalpy is -17.4 kcal/mol.
The corresponding values for GATTCCCGAAAGGGCATC (((.(((....))).))) are 41.5 °C and -20.8 kcal/mol.
Consider GATTCCGAAAGGAAATC ((((((....))).))), for which, in data set [1], the Tm came out at 41.5 °C. In data set [2], the folding enthalpy was -21.4 kcal/mol.
On to GATTCCGAAAGGAAGATC ((((((....)))..))), for which the Tm in data set [1] came out at 45.4 °C. Further, the folding enthalpy in data set [2] is -22.3 kcal/mol.
Turning to GATTCCGAAAGGAATC ((((((....)))))), the Tm in data set [1] was 64.9 °C. The folding enthalpy in data set [2] was -35.7 kcal/mol.
For GATTCCGAAAGGACAATC ((((((....)))..))), the Tm in data set [1] was 25.6 °C. In data set [2], the folding enthalpy is -13.8 kcal/mol.
As to GATTCCGAAAGGAGGATC ((((((....)))..))), in data set [1], the Tm turned out to be 30.4 °C. Also, the folding enthalpy in data set [2] is -11.2 kcal/mol.
On to GATTCCGAAAGGATGATC ((((((....)))..))), for which, in data set [1], the Tm turned out to be 31.8 °C. Besides, in data set [2], the folding enthalpy is -21.8 kcal/mol.
GATTCGGGAAACCGAATC (((((((....))))))): the Tm in data set [1] was found to be 60.4 °C. For the same sequence, the folding enthalpy in data set [2] is -47.5 kcal/mol.
GATTCGGGAAACCGGATC (((.(((....))).))): the Tm in data set [1] came to 49.3 °C. For the same sequence, in data set [2], the folding enthalpy is -39.6 kcal/mol.
Regarding GATTCGGGAAACTGAATC (((((.(....).))))), the Tm in data set [1] was 45 °C. Further, the folding enthalpy in data set [2] is -40.8 kcal/mol.
On to GATTGACGAAAGTCTATC (((.(((....))).))), for which the Tm in data set [1] came out at 46.1 °C. Further, the folding enthalpy in data set [2] was -26.2 kcal/mol.
Turning to GATTGAGGAAACTCAGTC ((.((((....)))).)), the Tm in data set [1] was 36.6 °C. The folding enthalpy in data set [2] was -26.8 kcal/mol.
GATTGCGAAAGCAATATC ((((((....)))..))): the Tm in data set [1] turned out to be 50.1 °C. Besides, the folding enthalpy in data set [2] was -13.1 kcal/mol.
The corresponding values for GATTGCGAAAGCACATC ((((((....))).))) are 40.1 °C and -19.3 kcal/mol.
On to GATTGCGAAAGCAGAATC ((((((....)))..))), for which the Tm in data set [1] amounted to 35.4 °C. Also, the folding enthalpy in data set [2] was -13.8 kcal/mol.
On to GATTGCGGAAACGCAACC (.(((((....))))).), for which the Tm in data set [1] turned out to be 45.5 °C. For the same sequence, the folding enthalpy in data set [2] was -12.2 kcal/mol.
For the sequence GATTGGCGAAAGCCATC (((.(((....)))))), in data set [1], the Tm is 41.3 °C. In data set [2], the folding enthalpy was -9.48 kcal/mol.
Take GATTGGGGAAACCCAACC (.(((((....))))).): in data set [1], the Tm is 36.7 °C. For the same sequence, in data set [2], the folding enthalpy is -14.5 kcal/mol.
Turning to GATTGGGGAAACCCAATC (((((((....))))))), the Tm in data set [1] stood at 61 °C. Moreover, the folding enthalpy in data set [2] was -41 kcal/mol.
For the sequence GATTGTGGAAACATAATC ((((.((....)).)))), the Tm in data set [1] is 36.1 °C. For the same sequence, the folding enthalpy in data set [2] was -27.3 kcal/mol.
With GATTGTGGAAACATGATC (((..((....))..))), the Tm in data set [1] was 31.2 °C. Further, the folding enthalpy in data set [2] was -18 kcal/mol.
As for GATTTAGCGAAAGCTATC (((..(((....)))))), the Tm in data set [1] worked out at 29.1 °C. In addition, in data set [2], the folding enthalpy was -10.5 kcal/mol.
Regarding GATTTAGGAAACTGAATC ((((.((....)).)))), in data set [1], the Tm is 33.1 °C. Moreover, the folding enthalpy in data set [2] was -26.4 kcal/mol.
With GATTTCGGAAACGGAATC ((((.((....)).)))), in data set [1], the Tm came to 45 °C. Further, the folding enthalpy in data set [2] was -38.9 kcal/mol.
As for GATTTTACGAAAGTAATC (((..(((....)))))), the Tm in data set [1] amounted to 26.3 °C. In addition, the folding enthalpy in data set [2] is -13.6 kcal/mol.
The like results for GCAAAACGAAAGTTATGC (((.(((....))).))) were, in that order, 45.8 °C and -28.9 kcal/mol.
